Source: publication PMC7683378 (Journal of autoimmunity, 2020)

Experiments:
[1] = test system: lymphocytes from immunized SJL-DQ8 mice; assay: Ex vivo lymphocyte proliferation; assay type: cell-based, mouse; settings: all peptides 20 μg/ml, 5 days, flow cytometry
Outline: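 Spleen/draining-node cells from InsB:9-23-immunised SJL-DQ8 mice, 10^6 cells at 2×10^6/ml in 0.1% BSA/PBS, labelled with 1.5 μM CFSE for 10 min at 37 °C. Quenched with ice-cold RPMI/10% FBS, 5 min on ice, washed three times. Plated at 2×10^5 cells/well with peptides at 20 μg/ml for 5 days. Flow cytometry gated on live singlets; at least triplicates; inhibition = 100 − 100 × (proliferation with/without RI-D-peptide).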

[2] = test system: lymphocytes from immunized SJL-DQ8 mice; assay: ELISPOT of IL-2 and IFN-γ secretion by lymphocytes of immunized SJL-DQ8 mice; assay type: cell-based, mouse; settings: 5X10^5 lymphocytes, peptides 20 μg/ml, 48 hours
Outline: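 SJL-DQ8 mice (6; 3 female, 3 male) immunised s.c. with 150 μg InsB:9-23 in CFA and boosted in IFA. 5×10^5 spleen/draining-node lymphocytes plated on nitrocellulose wells coated with 4 μg/ml IL-2 or 10 μg/ml anti-IFN-γ capture antibody, 48 h at 37 °C with peptides at 20 μg/ml. Biotinylated detection antibody 2 h, streptavidin-AP 1 h, BCIP/NBT development. Positive response: >20 net SFC/10^6 and P<0.05 (t-test, triplicates).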

[3] = test system: PBMCs from HLA-DQ8 positive T1D patients; assay: Cytokine production; assay type: cell-based, human; settings: all peptides 20 μg/ml, 48 hours, Luminex; 31 new onset DQ8 positive T1D patients
Outline: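 Fresh PBMCs from heparinised blood (Ficoll) of patients genotyped for at least one DQB*03:02 allele, seeded in RPMI/10% FBS. Stimulated 48 h with InsB:9-23 or scrambled InsB:9-23, with or without RI-D-peptides or scrambled versions, all peptides at 20 μg/ml. Supernatant cytokines by Luminex, as for mouse lymphocytes. Long-standing (>10 years) DQ8 T1D patients served as controls.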

[4] = test system: 5KC cells (TCR specific for the InsB:9-23–DQ8 complex); assay: Cellular antigen presentation assay; assay type: cell-based, mouse; settings: BSM cells + 5KC cells incubated with the peptide; IL-2 by Luminex
Outline: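 HLA-DQ8-homozygous BSM B-cells (RPMI, 10% FBS, 37 °C, 5% CO2): 10^6 cells loaded overnight with 200 μg/ml InsB:9-23 (scrambled InsB:9-23 or gliadin as negative peptides), washed twice with PBS, then given RI-D-peptide or scrambled control for 2 h at 37 °C. 5KC mouse T-hybridoma cells with human TCR added 1:1, overnight. Supernatant IL-2 by Luminex; anti-CD3/CD28 beads as positive control; 4–5 independent experiments.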

[5] = test system: recombinant HLA-DQ8 protein; assay: DELFIA immunoassay: inhibition of binding of other HLA-DQ8-binders; parameters: species or system human; settings: biotinylated GAD65 or gliadin peptide with RI-D-peptide
[6] = test system: recombinant HLA-DQ8 protein; assay type: binding, human; settings: serially diluted to 0.5 μM, 48 hours at 37 °C
Outline: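 DELFIA: recombinant HLA-DQ8 (0.012 mg/ml) with 10 μM biotinylated InsB:9-23, plus RI-D-peptide serially diluted to 0.5 μM final, 48 h at 37 °C in 0.1% BSA/PBS with 0.05% Triton. Then bound on nickel-coated plates 2 h at RT, washed, Eu-streptavidin 30 min at RT, washed, enhancement solution ~1 h. Time-resolved fluorescence gave percent inhibition.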

[7] = test system: PBMCs from HLA-DQ8 positive T1D patients; assay: Lymphocyte proliferation; assay type: cell-based, human; settings: all peptides 20 μg/ml; gated on live T-cells
Outline: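 Fresh Ficoll-isolated PBMCs from patients with at least one DQB*03:02 allele, in RPMI/10% FBS. Stimulated 48 h with InsB:9-23 or scrambled InsB:9-23, with or without RI-D-peptides or scrambled versions, all at 20 μg/ml. Proliferation by CFSE as for mouse lymphocytes, gated on live T-cells. Inhibition = 100 − 100 × (proliferation with/without RI-D-peptide).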

[8] = test system: lymphocytes from immunized SJL-DQ8 mice; assay: Ex vivo cytokine production; assay type: cell-based, mouse; settings: all peptides 20 μg/ml, 48 hours, Luminex; 20 SJL-DQ8 mice
Outline: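 Lymphocytes from spleens and draining nodes of SJL-DQ8 mice (6–8 weeks) immunised s.c. with 150 μg InsB:9-23 in CFA and boosted in IFA. Plated at 2×10^5 cells/well in RPMI/10% FBS with medium, InsB:9-23 with or without RI-D-peptides or scrambled versions, or scrambled InsB:9-23, all at 20 μg/ml. Supernatants taken at 48 h, kept at −80 °C, cytokines by mouse Milliplex Luminex panel.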

| Sequence | Lymphocyte proliferation induced by InsB:9-23 (CFSE assay) [1] | IFN-γ ELISPOT response to InsB:9-23 [2] | IL-2 ELISPOT response to InsB:9-23 [2] | IFN-γ production in PBMCs stimulated with InsB:9-23 [3] | IL-2 production in PBMCs stimulated with InsB:9-23 [3] | Activation of 5KC T-cells (IL-2 secretion) by the peptide itself [4] | Competition with other HLA-DQ8-binders (GAD65, gliadin) [5] | Dose dependence of inhibition of InsB:9-23 binding to HLA-DQ8 [6] | Lymphocytes proliferation in PBMCs stimulated with InsB:9-23 (CFSE assay) [7] | IFN-γ production by lymphocytes stimulated with InsB:9-23 [8] | IL-2 production by lymphocytes stimulated with InsB:9-23 [8] |
| --- | --- | --- | --- | --- | --- | --- | --- | --- | --- | --- | --- |
| GGREGCVLYLAEVGG [RI-CT] | significantly suppressed | significantly decreased | significantly decreased | significantly suppressed | significantly suppressed | did not activate TCR | competed only with InsB:9-23 and not with other HLA-DQ8-binders | dose-dependent | significantly suppressed | significantly blocked | significantly blocked |
| FFGGREGCVLYLAEVLHSG [RI-EXT] | significantly suppressed | significantly decreased | significantly decreased | significantly suppressed | significantly suppressed | did not activate TCR | competed only with InsB:9-23 and not with other HLA-DQ8-binders | dose-dependent | significantly suppressed | significantly blocked | significantly blocked |
